# Assay outcomes deposited in PubChem BioAssay by several laboratories.
# STAT1 activator: STAT1 signaling activators, primary screen, cell-based, HTS, luciferase reporter. NIH 3T3 STAT1-luciferase reporter, IFN-gamma, luminescence; 100% = IFN-gamma alone, no compound. activation (% of control), % at 5.5 µM. hit rate 2.6% among 200,000. AID 932, 2007;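 active = activation above the screen-wide mean activation plus 3 SD, cut at about 130% in these data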;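 note: raw ratio to IFN-gamma control signal so 100% means no change and 0% no light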
# FLuc inh counter: firefly luciferase enzyme inhibitors, primary screen, artefact control for luciferase-based inhibitor screens, biochemical, luminescence, ATPLite; Luciferin 4-monooxygenase (Photinus pyralis), P08659; 10 min; inhibition, % at 10 µM; hit rate 1.5% among 200,000; AID 1006, 2008;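 active = inhibition above about 50% when tested at 10 µM, limit read from the data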
# Target sequence (P08659 whole entry, looked up): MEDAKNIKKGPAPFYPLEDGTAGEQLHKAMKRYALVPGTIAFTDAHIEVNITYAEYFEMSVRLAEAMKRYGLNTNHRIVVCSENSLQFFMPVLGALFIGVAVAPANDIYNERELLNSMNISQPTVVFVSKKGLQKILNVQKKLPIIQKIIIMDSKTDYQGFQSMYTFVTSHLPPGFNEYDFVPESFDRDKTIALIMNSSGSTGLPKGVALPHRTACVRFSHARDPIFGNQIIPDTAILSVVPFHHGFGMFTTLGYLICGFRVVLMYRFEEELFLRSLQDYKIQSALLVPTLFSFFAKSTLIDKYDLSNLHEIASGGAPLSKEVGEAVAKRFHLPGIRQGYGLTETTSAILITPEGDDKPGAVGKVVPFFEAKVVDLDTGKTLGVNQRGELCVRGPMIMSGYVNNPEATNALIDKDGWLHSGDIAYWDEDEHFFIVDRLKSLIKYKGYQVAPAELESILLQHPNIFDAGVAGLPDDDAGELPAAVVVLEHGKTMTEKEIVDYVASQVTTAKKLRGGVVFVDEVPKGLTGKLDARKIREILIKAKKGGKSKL
# Pf gamet viab: late stage P. falciparum gametocyte viability inhibitors, primary screen, ATP luminescence, HTS | P. falciparum stage V gametocytes, 24 h | inhibition, % at 10.9 µM | hit rate 0.065% among 150,000 | AID 743093, 2013;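 active = inhibition above the mean plus 3 SD of compounds within the control limits, set per campaign, cut at about 38% in these data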;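 note: 0% = DMSO wells and 100% = medium only without gametocytes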
# FLuc stim CS: FLuc activators, initial screening, artefact control for FLuc-dependent activation tests, biochemical, ATPlite luminescence | Luciferin 4-monooxygenase (Photinus pyralis), P08659 | ATPlite luciferase biochemical, 10 min; 0 = ATP-free wells, 1 = DMSO control | activation factor at 10 µM | 200,000 tested, under 10 active;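 active = luciferase activation factor, scaled between plate controls, of at least 2 with compound at 10 µM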
#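 System: Luciferase/luciferin detection reagent, cell-free biochemical luciferase assay | Medium: PBS buffer for ATP | Dosing: Test compounds dosed from 2 mM stocks in 100% DMSO | Timing: 10 min at ambient temperature | Signal: Luminescence measurement of luciferase light output | Evaluation: Luciferase activation, seen as luminescence increase over controls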
# APP 5'UTR act: activators of APP 5'UTR luciferase reporter, primary screen, SH-SY5Y cells. SH-SY5Y APP 5'UTR luciferase reporter, luminescence; zero percent = DMSO vehicle wells. activation, % at 2 µM. hit rate 1% among 190,000. AID 1276, 2008;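 active = activation above a set limit, based on mean plus 3 SD of controls, cut at about 140% in these data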
# NF-kB neuron act: activators of NF-kB expression in neurons, primary screen, cell-based, HTS | human neuronal cells, NF-kB reporter expression; active compounds read high | fold change at 12.5 µM | hit rate 1.6% among 190,000; in the data active = fold change above about 3.3
# An asterisk follows results filed as active; · = no result shown. The list is not random: actives were taken first. Their share in the collection is about 3.5%.
SMILES,STAT1 activator,FLuc inh counter,Pf gamet viab,FLuc stim CS,APP 5'UTR act,NF-kB neuron act
CCCCN(C)C(=O)c1nc2ccccn2c1CN1CCN(C/C=C/c2ccccc2)CC1,102.3,-5.1,12.6,1.1,-9.0,1.05
Cc1cc(C(=O)CSc2cccc[n+]2[O-])c(C)n1-c1ccc(Br)cc1,113.7,7.7,·,0.9,29.9,1.08
O=C(Nc1nnc(SCC(=O)N2CCOCC2)s1)c1ccccc1Cl,99.4,84.8*,·,0.2,·,1.36
CC1C(=O)NN=C1C(=O)N/N=C\C(Br)=C\c1ccccc1 (stereo unspecified),24.1,95.4*,·,0,126.7,3.09
N/C(=N\N=C\c1ccc([N+](=O)[O-])cc1)c1nonc1N,·,·,0.7,·,·,·
CC1CCC/C(=C\Nc2ccc(C(=O)O)cc2)C1=O (stereo unspecified),148.6*,5.6,-0.8,0.9,139.2*,3.82*
O=C(c1ccc(Cl)s1)N1CCc2ccccc21,143.7*,36.1,5.1,0.6,121.4,3.28
O=C(O)c1ccccc1N/N=C\c1ccnc2ccccc12,70.1,89.4*,-22.0,0.1,12.3,2.43
CN(C)c1ccc(/C=C/c2ccc3c4ccccc4ccc3[n+]2-c2ccccc2)cc1,56.4,65.4*,-14.0,0.3,-83.2,0.36
O=C(Nc1ccc(NC(=O)c2ccco2)nc1)c1ccco1,98.7,84.0*,-0.8,0.2,164.2*,4.03*
O=C(NCC1CCCO1)c1ccc(NC(=O)c2cccc([N+](=O)[O-])c2)cc1 (stereo unspecified),·,·,-6.2,·,·,·
Cc1nn(-c2ccccc2Cl)c(Cl)c1/C=N/Nc1cccc(C(=O)O)c1,80.8,90.5*,-5.2,0.1,2.7,9.75*
CN(C)S(=O)(=O)c1cccc(C(=O)OCC(=O)NC2CCCc3ccccc32)c1 (stereo unspecified),98.2,56.9*,-7.8,0.4,1.7,0.97
CCN(CC)c1ccc(NC(=O)c2cccnc2)c(C)c1,100.8,-6.9,1.4,1.1,-9.3,1.05
CSCCNC(=O)c1ccc(C(C)(C)C)cc1,98.0,73.5*,·,0.3,-5.3,5.36*
Cn1cnnc1SCC(=O)Nc1ccc2nc(SCc3ccccc3F)sc2c1,145.8*,5.2,1.5,0.9,71.8,2.94
O=C(N/N=C/c1ccco1)c1ccccn1,113.6,25.6,·,0.7,67.9,1.75
O=C(N=Nc1ccc(NOC(=O)c2ccccc2Br)cc1)c1ccccc1O,95.9,61.2*,·,0.4,16.4,1.45
O=C(Nc1nccs1)c1sc2cc(Cl)ccc2c1Cl,146.5*,32.6,·,0.7,128.2,3.1
CC(C)(C)c1ccc(-c2cn(-c3ccc(Br)cc3)c3[n+]2CCCS3)cc1,73.0,-5.0,-4.1,1.1,-5.9,1.78
O=C(Oc1cccc2c(O)cccc12)c1ccco1,·,·,13.4,·,·,·
COc1ccc(-c2cc3nc(C)n(N)c(=O)c3s2)cc1,·,·,5.1,·,·,·
CCC(C)c1ccccc1NC(=O)CN1CCN(C/C=C/c2ccccc2)CC1 (stereo unspecified),104.4,-6.3,-6.3,1.1,1.8,1.01
CC(=O)Nc1nnc(SCC(=O)N2CCCc3ccccc32)s1,91.3,-2.9,2.8,1,-21.8,1.12
NS(=O)(=O)c1ccc(CNC(=O)c2csc3c2CCCC3)cc1,101.3,-7.4,-4.6,1.1,-10.2,1.09
SMILES,STAT1 activator,FLuc inh counter,Pf gamet viab,FLuc stim CS,APP 5'UTR act,NF-kB neuron act
CCn1c(=O)c([N+](=O)[O-])c(NC2CCS(=O)(=O)C2)c2ccccc21 (stereo unspecified),·,·,0.3,·,·,·
Cc1cc(C(=O)CSc2cccc[n+]2[O-])c(C)n1-c1ccccc1,89.7,80.3*,-14.7,0.2,148.9*,3.81*
Cc1ccc2nc(-c3ccc(NC(=O)CSCC(=O)O)cc3)sc2c1,·,·,-16.1,·,·,·
O=C(c1cc(-c2ccc(Cl)cc2Cl)on1)N1CCOCC1,98.5,73.4*,·,0.3,196.2*,1.68
COc1cc(OC)cc(C(=O)Nc2ccc([N+](=O)[O-])cn2)c1,101.5,-2.9,·,1,9.6,1.43
CN(C)C(=O)c1ccc(COc2ccccc2Br)o1,132.3*,15.3,·,0.8,76.2,2.25
O=C(N/N=C/c1cc2c(cc1Cl)OCO2)c1ccccn1,134.2*,·,6.3,·,23.4,·
CC(C)N(CCO)C(=O)CCc1nnc(CCCc2ccccc2)o1,107.0,0.6,4.6,1,-10.8,1.58
CCCCc1ccc(-c2nc(-c3ccncc3)no2)cc1,116.2,13.4,-14.8,0.9,175.6*,6.99*
O=C(Nn1c(C2CCCCC2)nc2ccccc2c1=O)c1ccc([N+](=O)[O-])cc1,95.3,-6.6,42.1*,1.1,14.5,1.24
O=C(CS(=O)(=O)c1ccccc1)Nc1ccc(N2CCOCC2)cc1,107.0,-0.3,-3.4,1,-2.6,1.16
O=C(Nc1nc2c(F)cc(F)cc2s1)c1ccccn1,81.8,66.3*,·,0.3,17.9,4.18*
c1cncc(Nc2nc(-c3cccnc3)cs2)c1,111.1,-0.8,-5.9,1,26.2,0.65
CCC(Sc1ncnc2c1nnn2-c1ccc(F)cc1)C(=O)OC (stereo unspecified),116.8,13.4,·,0.9,8.9,2.12
O=C(CNCCO)N1CCc2ccccc21,98.8,0.2,13.8,1,-8.7,1.17
Cc1cccnc1NC1(C(F)(F)F)N=C(c2ccccc2)NC1=O (stereo unspecified),95.2,-6.0,·,1.1,-13.4,0.96
Cc1ccccc1NC(=O)C1Cc2ccccc2C(=O)O1 (stereo unspecified),107.9,2.8,·,1,-1.1,3.32*
COc1ccc(-c2csc(CCN3N=C(C)CC3=O)n2)cc1,93.1,-2.8,-25.7,1,-14.7,1.04
NC(=O)NC(=O)CC1S/C(=N/N=C2/NC(=O)CS2)NC1=O (stereo unspecified),107.0,-6.3,11.8,1.1,9.6,1.27
Cc1cc(C)c(S(=O)(=O)NCCCn2ccnc2)cc1C,·,·,14.8,·,·,·
CSc1nnc(-c2cc3c(s2)-c2ccccc2CC3)o1,136.5*,5.2,17.8,0.9,122.3,3.19
Cc1cc(NC(=O)CSc2ccc(-c3nc4cc(C)c(C)cc4[nH]3)cn2)no1,120.0,61.3*,·,0.4,24.9,1.72
COc1cc(C(=O)Nc2ccc(N(C)C)cc2)c([N+](=O)[O-])cc1OC,145.8*,2.3,-11.7,1,52.6,·
Cc1cc(C(=O)CSc2nnnn2C)c(C)n1CCc1ccc(F)cc1,102.8,-9.0,·,1.1,-6.1,1.63
Clc1ccc2nc(CSc3nnc4ccccn34)cn2c1,140.8*,-1.8,-20.5,1,106.6,3.13
COc1ccc2c(c1)CCc1c(C(=O)NCc3ccco3)noc1-2,129.2*,8.9,·,0.9,60.1,2.79
